In ChEMBL document CHEMBL6134796, “Development and Evaluation of Indole-Based Phospholipase D Inhibitors for Lung Cancer Immunotherapy” (J Med Chem, 2025) one finds Activity, inhibition and IC50 data, which are given here for one compound.

Activity calls are given as the source filed them. The calls are words filed in the database; no cut-off is given here.

The subject of one experiment is A549 (human). Nature of the experiment: Cytotoxicity against human A549 cells assessed as decrease in cell growth by WST-1 assay. The settings on record: time 2-48 hrs. On the technique in general: Formazan colour is commonly taken as a measure of viable cells.
The test system of experiment [1] is A549. Nature of the experiment: Inhibition of PLD1 F614A mutant (unknown origin) overexpressed in human A549 cells. In kind it is cell-based. In short, it runs like this: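 A549 cells transfected with wild-type PLD1, PLD1 mutants (L425A, F614A, F789A) or PLD2, then compound-treated. PLD activity measured as [3H]phosphatidylbutanol formed in the presence of 1-butanol after [3H]myristic acid labeling, expressed as % of total lipid cpm. At least three independent experiments.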

The subject of experiment [2] is A549. Kind of experiment: Downregulation of PD-L1 expression in human A549 cells by flow cytometry analysis. It is filed as functional, cell-based. In short, it runs like this: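 A549 cells treated with compound. Surface "don't eat-me" and "eat-me" markers measured by flow cytometry.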
Experiment [3] has as its system A549. Nature of the experiment: Induction of apoptosis in human A549 cells assessed as increase in caspase-3 activity measured up to 48 hrs in presence of gemcitabine […]. It is filed as functional, cell-based. In short, it runs like this:
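A549 cells given compound, gemcitabine, or both. Apoptosis assessed by PI staining, annexin V flow cytometry, cleaved PARP immunoblot, and caspase-3 activity. For caspase-3: drugs at 10 μM for 48 h, then 1 μM NucView 488 substrate for 30 min, with 1 μM Hoechst 33342, read by plate fluorescence.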

The test system of experiment [4] is Mus musculus. Nature of the experiment: In vivo inhibition of KRAS activation in male C57BL/6 mouse allografted with mouse Lewis lung carcinoma cell line assessed as decrease in IKBalpha phosphorylation at 10 mg/kg, po. It is filed as functional, organism-based.
The target in experiment [5] is T1, Phospholipase D1 (Mus musculus) (UniProt Q9Z280).
T1 sequence (whole entry): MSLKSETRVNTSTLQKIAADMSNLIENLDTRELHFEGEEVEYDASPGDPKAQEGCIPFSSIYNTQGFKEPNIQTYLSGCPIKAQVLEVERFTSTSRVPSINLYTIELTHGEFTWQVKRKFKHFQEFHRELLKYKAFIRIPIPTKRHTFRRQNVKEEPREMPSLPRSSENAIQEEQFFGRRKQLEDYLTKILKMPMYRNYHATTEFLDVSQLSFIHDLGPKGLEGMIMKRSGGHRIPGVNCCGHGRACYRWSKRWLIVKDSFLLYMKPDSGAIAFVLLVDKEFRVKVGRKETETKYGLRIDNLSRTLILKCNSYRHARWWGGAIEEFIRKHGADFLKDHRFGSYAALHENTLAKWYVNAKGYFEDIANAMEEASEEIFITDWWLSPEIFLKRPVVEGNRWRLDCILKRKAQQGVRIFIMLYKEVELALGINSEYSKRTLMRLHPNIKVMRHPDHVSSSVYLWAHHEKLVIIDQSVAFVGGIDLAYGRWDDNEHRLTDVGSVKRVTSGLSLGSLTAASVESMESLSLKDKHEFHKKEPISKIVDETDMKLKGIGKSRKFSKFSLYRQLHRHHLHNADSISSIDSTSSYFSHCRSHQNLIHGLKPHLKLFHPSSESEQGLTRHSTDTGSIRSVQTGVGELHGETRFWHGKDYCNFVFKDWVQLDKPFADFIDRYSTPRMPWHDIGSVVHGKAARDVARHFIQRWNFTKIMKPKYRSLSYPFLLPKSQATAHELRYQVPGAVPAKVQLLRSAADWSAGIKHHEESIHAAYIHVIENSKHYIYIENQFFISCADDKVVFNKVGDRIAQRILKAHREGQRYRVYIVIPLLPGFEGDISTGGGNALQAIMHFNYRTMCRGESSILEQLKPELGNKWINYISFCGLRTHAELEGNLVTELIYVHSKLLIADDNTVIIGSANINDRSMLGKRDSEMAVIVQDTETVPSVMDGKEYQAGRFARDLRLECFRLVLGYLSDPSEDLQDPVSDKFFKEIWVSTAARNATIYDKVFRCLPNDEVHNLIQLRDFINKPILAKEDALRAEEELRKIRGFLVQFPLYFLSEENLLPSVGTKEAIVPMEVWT
Kind of experiment: In vivo inhibition of PLD1 in male C57BL/6 mouse allografted with mouse Lewis lung carcinoma cell line assessed as increase in IL-17+ th17 cell population at 10 mg/kg, po by immunofluorescence analysis. It is filed as functional, organism-based. In short, it runs like this:
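Same LLC syngeneic C57BL/6 model, 10 mg/kg PO every other day for 3 weeks. Tumor tissues were stained by immunofluorescence for CD80+ and CD163+ cells, CD8+ T cells, and CD4+/IL-17+ and Treg populations. Nuclei were counterstained with 1 μM Hoechst 33342 and imaged by confocal microscopy.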

Experiment [6] in a line: Cytotoxicity against human HCC15 cells assessed as inhibition of cell growth incubated for 48 hrs by WST-1 assay. In kind it is functional, cell-based. To be noted: HCC15, 48 h. In a few lines:
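WST-1 viability assay. Cells seeded at 5 × 10^3 per well and incubated 24 h at 37 °C, then exposed to drug for 48 h. Absorbance read at 450 nm, in triplicate. IC50 taken as the concentration giving 50% growth inhibition versus control.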

Experiment [7] has as its system Mus musculus. Nature of the experiment: In vivo inhibition of KRAS activation in male C57BL/6 mouse allografted with mouse Lewis lung carcinoma cell line assessed as decrease in ERK phosphorylation at 10 mg/kg, po. It is filed as functional, organism-based.
For another experiment, the system named is HCT-116. Kind of experiment: Cytotoxicity against human HCT-116 cells assessed as inhibition of cell growth incubated for 48 hrs by WST-1 assay. The settings on record: HCT-116, 48 h. In kind it is functional, cell-based.
Experiment [8] has as its system A549. Kind of experiment: Cytotoxicity against human A549 cells assessed as increase in cell death rate by WST-1 assay. It is filed as functional, cell-based. To be noted: time 2-48 hrs.
Experiment [9] addresses T1, Phospholipase D1 (Mus musculus). Kind of experiment: In vivo inhibition of PLD1 in male C57BL/6 mouse allografted with mouse Lewis lung carcinoma cell line assessed as reduction in PD-L1 expression at 10 mg/kg, po by immunofluorescence analysis. It is filed as functional, organism-based.
In experiment [10] the test system is A549. Nature of the experiment: Inhibition of cell migration in human A549 cells measured after 24 hrs by crystal violet staining based light microscopic analysis. It is filed as functional.
Experiment [11] relates to A549. Nature of the experiment: Synergistic antiproliferative activity against human A549 cells assessed as reduction in cell proliferation measured up to 48 hrs in presence of gemcitabine by IncuCyte real-time imaging.
For another experiment, the system named is Calu-6. Kind of experiment: Cytotoxicity against human Calu-6 cells assessed as inhibition of cell growth incubated for 48 hrs by WST-1 assay. In kind it is functional, cell-based. To be noted: Calu-6, 48 h.
For experiment [12], the target named is T1, Phospholipase D1 (Mus musculus). Kind of experiment: In vivo inhibition of PLD1 in male C57BL/6 mouse allografted with mouse Lewis lung carcinoma cell line assessed as increase in calreticulin expression at 10 mg/kg, po by immunofluorescence analysis. In kind it is functional, organism-based.
Experiment [13] relates to A549. Kind of experiment: Enhancement of macrophage induced phagocytosis in CFSE labelled human A549 cells assessed as increase on CD11b+CFSE macrophage […] at 5 to 20 uM incubated for 48 hrs by flow cytometric analysis. It is filed as functional, cell-based. To be noted: dose 5-20 µM. In short, it runs like this: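 A549 cells treated 48 h in RPMI/10% FBS, then labeled with 1 μM CFSE. Co-cultured 1:1 (5 × 10^5 each) with PMA-differentiated THP-1 macrophages in serum-free RPMI for 2 h. After Fc block, stained with PerCP-Cy5.5 anti-CD11b for 20 min at 4 °C. CD11b+CFSE+ fraction measured by flow cytometry.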

Consider `O=C(CCc1c[nH]c2ccccc12)Nc1cc(C(F)(F)F)cc(C(F)(F)F)c1`, for which the Activity result with A549 (human) and with A549 [8] was “Time-dependent-effect” each time. Further, the inhibition entry in the experiment on A549 [1] was “inactive”. Moreover, the result in the experiment with A549 [2], in the experiment on A549 [3], in the experiment on A549 [11] and in the experiment on A549 [13] was Active. Also, the inhibition entry (in the experiment with Mus musculus [4]; in experiment [5]; in the experiment with Mus musculus [7]; in experiment [9]; in the experiment on A549 [10]; in experiment [12]) was “Active” in each case. The IC50 – broadly, the concentration that inhibits the measured activity by half – in experiment [6] was 21.4 µM; in the experiment on HCT-116 it was 29 µM; in the experiment on Calu-6, 19 µM.
